Source: PubChem
PPC-1+TRAIL kill: PPC-1 cancer cell killing with TRAIL present | PPC-1 cells + TRAIL, ATPLite viability luminescence | cell killing (% activity), % at 4 µM or 5 µM | actives 0.41% (n = 220,000);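 active means cell killing above 50% in the first pass at 4 µM, then a duplicate retest at 5 µM averaging 50% or more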
HSP90 inh: inhibitors of HSP90 luciferase refolding in rabbit reticulocyte lysate | inhibition, % at 5.6 µM | luciferase refolding luminescence, 3 h | actives 0.91% (n = 290,000);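 active means inhibition above the screen-wide mean plus 3 SD, computed separately per campaign, cut at about 16% in these data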;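 further: inhibitors lower the luminescence because luciferase stays unfolded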
STAT3 act: activators of IL-6 induced STAT3 signaling | actives 0.91% (n = 190,000) | activation (% of control), % at 5.6 µM | AID 871 | U3A cells, IL-6 STAT3-luciferase reporter, luminescence; 100% = signal with IL-6 EC80 alone;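 active means activation above the screen-wide mean of compound activation plus 3 SD, cut at about 130% in these data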
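Material: human U3A cells carrying STAT3-luciferase construct. Measured by: reporter luminescence signal. Timing: compound 1 h, then IL-6 6 h at 37 °C.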
STAT1 inh: STAT1 signaling inhibition; AID 920; NIH 3T3 STAT1-luciferase reporter, IFN-gamma, luminescence; inhibition, % at 5.5 µM; actives 0.35% (n = 200,000);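 active means inhibition above a set limit, the mean inhibition across all tested compounds plus 3 SD, cut at about 34% in these data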
C8 TRAIL sens: caspase-8 TRAIL sensitization; NB7+C8 cells + TRAIL, ATPlite viability luminescence; actives 1% (n = 360,000); inhibition (viability loss, TRAIL sensitization), % at 10 µM;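 active means compounds causing at least 50% loss of cell viability in the single-dose screen, relative to plate controls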
STAT3 blocker: STAT3 signaling inhibition; inhibition, % at 5.5 µM; U3A cells, IL-6 STAT3-luciferase reporter, luminescence; host cell line lacks STAT1; actives 0.89% (n = 190,000);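 active means inhibition above the mean inhibition across all screened compounds plus 3 SD, cut at about 44% in these data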
Numbers stand for hits; n = inactive; x = no result given. Compounds with a hit are over-represented: about 2.3% of the library has one in this group of screens.

SMILES	PPC-1+TRAIL kill	HSP90 inh	STAT3 act	STAT1 inh	C8 TRAIL sens	STAT3 blocker
COc1ccc(NS(=O)(=O)c2ccc(N/N=C(\C)c3ccncc3)c([N+](=O)[O-])c2)cc1	54.5	n	n	n	n	n
O=C/C(=C\Nc1ccc(S(=O)(=O)CCO)cc1)c1nc2cc(Cl)ccc2o1	n	n	n	n	n	n
N#CC1=C(N)Oc2cc(N)ccc2C1c1cccc(F)c1 (stereo not given)	x	n	x	x	n	x
CCc1cc2c(=O)c(-c3cnn(-c4ccccc4)c3)c(C)oc2cc1OCC(=O)Nc1ccc(F)c(F)c1	n	n	n	n	52	n
Cc1nc(-c2cccc(NC(=O)c3cccs3)c2)cs1	n	n	n	n	n	n
O=C(CCCc1ccccc1)NCc1ccccn1	x	n	x	x	n	x
O=C(Nc1cccc(-c2ccc(N3CCCCC3)nn2)c1)c1ccc(Br)o1	x	x	x	x	78.4	x
COc1ccccc1N(C(C)=O)C1=C(Cl)C(=O)c2ccccc2C1=O	x	x	x	x	n	x
O=C(/C=C/c1ccccc1)Nc1ccc(Br)cn1	n	n	n	n	n	n
Cc1ccc(N(CCC#N)C(=O)CCl)cc1C	n	n	n	n	87	n
Cc1ccc(C(=O)O/N=C(\N)c2cccc([N+](=O)[O-])c2)cc1	n	n	n	n	56.0	n
CCN1CCC(O)(/C=C/c2ccc(C(C)C)cc2)C(C(=O)/C=C/c2ccc(C(C)C)cc2)C1 (stereo not given)	x	x	x	x	87.2	x
COC(=O)Cc1ccc(NC(=S)NNC(=O)c2ccccc2Br)cc1	n	n	n	n	n	n
O=C1CC(c2ccccc2)Sc2ccccc2N1 (stereo not given)	n	n	135	n	n	n
Cc1ccc(C(=O)N(CCc2ccccc2)Cc2ccccc2)cc1S(=O)(=O)N1CCCCC1	x	x	x	x	n	x
Cc1cc(NC(=O)c2cc3n(n2)C(C(F)(F)F)CC(c2ccco2)N3)no1 (stereo not given)	n	n	n	n	60.0	n
C#CCN(C[C@@H]1[C@@H](OC(=O)NCc2ccccc2F)[C@@H](OC(=O)NCc2ccccc2F)Cn2c(=O)ccc(=O)n21)S(=O)(=O)c1ccc(C)cc1	x	x	x	x	81	x
CC(/C=C/c1ccco1)=N\NC(=O)COc1ccc(C)c(C)c1	n	n	n	n	n	n
CN1/C(=C/C(=O)c2cccs2)Sc2ccccc21	n	n	163	n	57	n
CN(C)c1ccc(N=Nc2nccs2)cc1	x	x	x	x	77.2	x
Cc1cc(-c2[nH]nc3c2C(c2ccsc2)C(C#N)=C(N)O3)c(C)s1 (stereo not given)	n	n	n	n	n	n
CCOc1ccc(NC(=O)Nc2cccs2)cc1	n	n	n	n	51	n
CCCCOCCCNc1ncnc2c1[nH]c1ccccc12	n	n	n	41	n	56
COc1ccc(C)cc1N(C(=O)c1ccccc1)c1nc2ccccc2s1	n	n	n	n	n	n
CN(C)C=Nc1ccc2nc3c(cc2c1)[nH]c1ccccc13	x	n	x	x	76	x
SMILES	PPC-1+TRAIL kill	HSP90 inh	STAT3 act	STAT1 inh	C8 TRAIL sens	STAT3 blocker
CCOc1cc(C(=O)Nn2cnnc2)cc(OCC)c1OCC	n	n	n	n	n	n
CCOc1ccc(NC(=O)CN(C)C(=O)c2ccc(N3CCCCCC3)c([N+](=O)[O-])c2)cc1OCC	x	x	x	x	n	x
CCOc1ccc(-n2c(SCC(N)=O)nc3c([nH]c4ccccc43)c2=O)cc1	n	n	134	n	51	n
CCN(c1ccccc1)S(=O)(=O)c1cc(CN2C(=O)c3cccnc3C2=O)ccc1OC	x	n	x	x	n	x
O=C(NC(=S)NNC(=O)c1ccccc1[N+](=O)[O-])c1ccccc1	n	n	n	n	n	n
O=C(CSc1n[nH]c(=O)[nH]c1=O)NC1CCCCC1	n	16.8	x	x	n	x
Cc1ccc(S(=O)(=O)Nc2cccc(C(=O)NCc3ccc(S(N)(=O)=O)cc3)c2)cc1	x	n	x	x	n	x
Cc1nc(NC(=O)c2ccco2)sc1-c1csc(Nc2ccc(Cl)cc2Cl)n1	n	n	n	n	n	n
COC(=O)c1ccc2nc(Nc3nc4c(F)cc(F)cc4s3)sc2c1	n	77.3	n	69.8	n	93.6
CN(C)CCCNC(=O)c1ccccn1	n	n	n	n	n	n
O=C1CC(Nc2ccc(N3CCOCC3)cc2)C(=O)N1Cc1ccccc1 (stereo not given)	n	n	n	n	n	n
Cc1cccc(C)c1OCC(=O)Nc1ccc2c(c1)OCCO2	x	n	x	x	n	x
CCN(CCCNC(=O)C1CCCN(S(=O)(=O)c2cnc[nH]2)C1)c1ccccc1 (stereo not given)	n	n	n	n	n	n
COc1ccc(-n2c(-c3ccc(Br)cc3)c[n+]3c2CCc2ccccc2-3)cc1	n	n	n	n	n	72
Cc1ccc2[nH]c(C(=O)N3CCN(C=O)CC3)cc2c1	x	n	x	x	n	x
NC(=S)NNC(=O)c1ccccc1Cl	n	n	x	x	n	x
COCCNC(=O)c1cccc2c1C(=O)c1ccc(N3CCOCC3)cc1S2(=O)=O	x	x	x	x	n	x
O=C(C[C@H]1C[C@H](C(=O)N2CCCCC2)[C@@]2(CCc3ccccc3)c3[nH]c4ccc(Cl)cc4c3CCN2C1=O)NCCC1=CCCCC1	x	x	x	x	54.6	x
CCOc1ccc(NC(C(=O)Nc2cccc(C(C)=O)c2)c2ccccc2)cc1 (stereo not given)	n	n	n	n	n	n
CCOc1ccc(-c2cc(N3C(=O)Nc4ccccc4N3O)on2)cc1	n	n	n	n	56	n
CCOc1cccc2sc(N(CCCN(C)C)C(=O)c3ccc(S(=O)(=O)N(C)Cc4ccccc4)cc3)nc12	x	n	x	x	51	x
CCOC(=O)c1ccc2nc(NC(C)=O)sc2c1	n	n	n	n	n	n
O=C1c2ccccc2C(=O)N1CCOc1ccccc1	x	n	138	n	n	n
C/C(Cl)=C/CSc1nn2c(=O)c3ccccc3nc2s1	n	n	n	n	n	n
CC(C)c1ccc(C(=O)Nc2cccnc2)cc1	x	n	x	x	49	x
SMILES	PPC-1+TRAIL kill	HSP90 inh	STAT3 act	STAT1 inh	C8 TRAIL sens	STAT3 blocker
CCN(Cc1ccccc1)S(=O)(=O)c1ccc(C(=O)N(CCCN(C)C)c2nc3cc(C)cc(C)c3s2)cc1	x	x	x	x	75	x
COc1ccccc1CCC(=O)OCC(=O)c1c(N)n(CC(C)C)c(=O)n(C)c1=O	x	x	x	x	n	x
CCOC(=O)N1CCN(C2=C(NS(=O)(=O)c3ccc(C)cc3)C(=O)c3ccccc3C2=O)CC1	x	n	x	x	52.8	x
COC(=O)C1=NNC2C(=O)N(c3ccc(C)cc3)C(=O)C12 (stereo not given)	n	n	n	n	n	n
CCOC(=O)c1sc(=NC(=O)c2ccc(C)cc2)n(C)c1C	n	n	145	n	n	n
Cc1cc(C)nc(NC(=O)/C=C/c2ccc3c(c2)OCO3)c1	56	n	n	n	64	n
NC(=O)c1ccsc1NC(=O)COC(=O)Cc1c[nH]c2ccccc12	x	x	x	x	n	x
CCCCn1c(NS(=O)(=O)c2ccccc2)c(S(=O)(=O)c2ccc(C)cc2)c2nc3ccccc3nc21	n	16.2	n	n	n	n
